According to ChEMBL document CHEMBL4373632, “3D QSAR-based design and liquid phase combinatorial synthesis of 1,2-disubstituted benzimidazole-5-carboxylic acid and 3-substituted-5H-benzimidazo[1,2-d][1,4]benzodiazepin-6(7H)-one derivatives as anti-mycobacterial agents” (Medchemcomm, 2019):
Values after ≈ are worked out from the molar mass of the structure shown.

How the values were obtained:
THP-1 [1] = assay: Cytotoxicity against human THP1 cells assessed as redution in cell viability at 50 uM by WST-1 assay; type: cell-based; details: thp-1, 50 µM
Summary of the method: (§1)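 THP-1 macrophages; viability read with the WST-1 cell proliferation kit following the manufacturer's protocol. Compounds came from 50 mM DMSO stocks, with 50 μM the highest final concentration tested.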

[2] = tested on: Mycobacterium tuberculosis; assay: Antimycobacterial activity against Mycobacterium tuberculosis H37Rv infected in human THP-1 cells assessed as reduction in microbial growth after 4 days by ten-fold serial dilution method; type: functional
Summary of the method: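 PMA-differentiated THP-1 macrophages (2 × 10^5 per well) infected with Mtb H37Rv at MOI 1:10. At 4 h, extracellular bacteria removed with 200 μg ml–1 amikacin in RPMI for 2 h. At 24 h, cells were washed and given RPMI with drug at non-cytotoxic concentration for 4 days. Lysis in PBS–0.1% Triton X-100, then 10-fold serial dilutions plated on MB 7H11 for 3–4 weeks at 37 °C. Triplicate wells, mean + S.E.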

[3] = tested on: Mycobacterium tuberculosis; assay: Antimycobacterial activity against Mycobacterium tuberculosis H37Rv after 14 days; type: functional; details: 336 h
Summary of the method: (§2)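 Mtb H37Rv grown in MB 7H9 (10% albumin dextrose saline, 0.2% glycerol, 0.05% tween-80) to OD600nm 0.2, diluted 1000× and added to 96-well plates with compounds (50 mM DMSO stocks). Tested range 0.05 to 50 μM. Incubated 37 °C for 14 days; MIC determined per standard protocol.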

[4] = Lipophilicity, logP of compound; type: physicochemical; details: octanol/water
[5] = tested on: Mycobacterium tuberculosis; assay: Antimycobacterial activity against Mycobacterium tuberculosis; type: functional; summary of the method: as §2
THP-1 [6] = assay: Cytotoxicity against human THP1 cells assessed as redution in cell viability at 10 uM by WST-1 assay; type: cell-based; details: thp-1, 10 µM; summary of the method: as §1

Row | Structure (SMILES) | MIC [3] [µM] | further results
1 | O=C1Cn2c(nc3ccccc32)-c2ccc(NC(=O)c3ccc(F)cc3)cc2N1 | 0.195 (≈ 0.0753 µg/mL) | Activity (THP-1 [1]): Non-Toxic; fold change (FC) [2]: 8 - 10
2 | CC(C)c1nc2cc(C(=O)O)ccc2n1-c1ccc(Br)cc1 | 50 (≈ 18 µg/mL) | –
3 | CC(C)c1nc2cc(C(=O)O)ccc2n1-c1ccc(C#N)cc1 | 50 (≈ 15.3 µg/mL) | –
4 | Cc1ccc(C(=O)N2CCC(Cn3c(C(C)C)nc4cc(C(=O)O)ccc43)CC2)cc1 | 25 (≈ 10.5 µg/mL) | –
5 | COc1ccc(C(=O)Nc2ccc3c(c2)NC(=O)Cn2c-3nc3ccccc32)cc1 | 3.12 (≈ 1.25 µg/mL) | –
6 | CC(C)c1nc2cc(C(=O)O)ccc2n1-c1ccccc1Cl | > 50 | –
7 | CC(C)c1nc2cc(C(=O)O)ccc2n1Cc1cccc(F)c1 | 12.5 (≈ 3.9 µg/mL) | –
8 | O=C1Cn2c(nc3ccccc32)-c2ccc(NC(=O)c3ccccc3)cc2N1 | > 50 | –
9 | COc1ccc(-n2c(C(C)C)nc3cc(C(=O)O)ccc32)cc1OC | 25 (≈ 8.51 µg/mL) | –
10 | CC(C)c1nc2cc(C(=O)O)ccc2n1-c1ccc(N(C)C)cc1 | 50 (≈ 16.2 µg/mL) | –
11 | CC(C)c1nc2cc(C(=O)O)ccc2n1-c1cccnc1 | 50 (≈ 14.1 µg/mL) | –
12 | NNC(=O)c1ccncc1 [ISONIAZID] | 0.39 (≈ 0.0535 µg/mL) | fold change (FC) [2]: 30
13 | CC(C)c1nc2cc(C(=O)O)ccc2n1-c1cccc([N+](=O)[O-])c1 | 25 (≈ 8.13 µg/mL) | –
14 | COc1ccc(S(=O)(=O)Nc2ccc3c(c2)NC(=O)Cn2c-3nc3ccccc32)cc1 | 1.56 (≈ 0.678 µg/mL) | –
15 | Nc1ccc2c(c1)NC(=O)Cn1c-2nc2ccccc21 | 0.0975 (≈ 0.0258 µg/mL) | Activity (THP-1 [1]): Non-Toxic; fold change (FC) [2]: 8 - 10
16 | CCN(CC)c1ccc(/C=C/C(=N/Nc2nc(C)cs2)C2=Cc3ccccc3C2)cc1 | – | logP [4]: 6.03; MIC90 [5]: 2.5 µg/mL (≈ 5.83 µM)
17 | CC(C)c1nc2cc(C(=O)O)ccc2n1-c1ccc(O)cc1 | 50 (≈ 14.8 µg/mL) | –
18 | COc1cc(-n2c(C(C)C)nc3cc(C(=O)O)ccc32)cc(OC)c1O | 0.78 (≈ 0.278 µg/mL) | Activity (THP-1 [1]): Non-Toxic; fold change (FC) [2]: 8 - 10
19 | CC(C)c1nc2cc(C(=O)O)ccc2n1-c1ccncc1 | 25 (≈ 7.03 µg/mL) | –
20 | O=C(CCc1ccccc1)Nc1cc2nc(C3CCCCC3)[nH]c2cc1N1CC1 | – | logP [4]: 4.57
21 | COc1cccc(-n2c(C(C)C)nc3cc(C(=O)O)ccc32)c1O | 0.78 (≈ 0.255 µg/mL) | Activity (THP-1 [1]): Non-Toxic
22 | O=C1Cn2c(nc3ccccc32)-c2ccc(NC(=O)c3ccc(Br)cc3)cc2N1 | > 50 | –
23 | CCOC(=O)C(=O)Nc1ccc2c(c1)NC(=O)Cn1c-2nc2ccccc21 | 0.78 (≈ 0.284 µg/mL) | Activity (THP-1 [1]): Non-Toxic
24 | CC(C)c1nc2cc(C(=O)O)ccc2n1CC1CCN(C(=O)c2ccc(F)cc2)CC1 | 50 (≈ 21.2 µg/mL) | –
25 | COc1ccc(C(=O)N2CCC(Cn3c(C(C)C)nc4cc(C(=O)O)ccc43)CC2)cc1 | 50 (≈ 21.8 µg/mL) | –
26 | Cc1ccc(C(=O)Nc2ccc3c(c2)NC(=O)Cn2c-3nc3ccccc32)cc1 | 0.39 (≈ 0.149 µg/mL) | Activity (THP-1 [6]): Non-Toxic
27 | O=C1Cn2c(nc3ccccc32)-c2ccc(NC(=O)c3ccc([N+](=O)[O-])cc3)cc2N1 | 0.195 (≈ 0.0806 µg/mL) | Activity (THP-1 [6]): Non-Toxic; fold change (FC) [2]: 8 - 10
28 | O=C1Cn2c(nc3ccccc32)-c2ccc(NC(=O)c3ccc(Cl)cc3)cc2N1 | 1.56 (≈ 0.628 µg/mL) | Activity (THP-1 [1]): Non-Toxic; fold change (FC) [2]: 8 - 10
